Assay results: ChEMBL document CHEMBL1155041, “Discovery of N-(2-aminophenyl)-4-[(4-pyridin-3-ylpyrimidin-2-ylamino)methyl]benzamide (MGCD0103), an orally active histone deacetylase inhibitor” (J Med Chem, 2008)
Where a name gives a salt, the structure may show the parent alone. One block for each molecule: values may come before it. The source made the active and inactive calls. No cut-off for these calls is given here.

Key:
HCT-116 [1] = test: Induction of apoptosis in HCT116 cells at 1 uM; format: functional, cell-based; details: Homo sapiens
How it was run: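 Apoptosis was measured in HCT116 cells with a cell-death detection ELISA (nucleosome release), read at 405 nm with a 490 nm reference. Scored positive/negative at 1 µM.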

SW48 [2] = test: Antitumor activity against human SW48 cells xenografted in CD1 nude mouse at 90 mg/kg/day, po; format: functional; details: read-out: TGI
How it was run: (§1)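 Tumors were started from about 2 million cells injected sc into the flank of female CD-1 nude mice aged 8-10 weeks, then serially passaged at least three times. About 30 mg fragments were implanted sc under anesthesia. Dosing was oral, daily, as a solution in PBS acidified with 0.1 N HCl. Tumor volume and body weight were measured three times weekly for ≥2 weeks, with 6-8 animals per group and Student's t-test.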

SW48 [3] = test: Antitumor activity against human SW48 cells xenografted in CD1 nude mouse at 60 mg/kg/day, po; format: functional; details: read-out: TGI; how it was run: as §1
SW48 [4] = test: Antitumor activity against human SW48 cells xenografted in CD1 nude mouse at 120 mg/kg/day, po; format: functional; details: read-out: TGI; how it was run: as §1
HMEC = test: Antiproliferative activity against HMEC after 72 hrs by MTT assay; format: functional, cell-based; details: Homo sapiens
How it was run: (§2)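 Cells (HMEC from a commercial source, others from ATCC) cultured per vendor instructions, exposed to a range of concentrations for 72 h at 37 °C, 5% CO2. MTT at 0.5 mg/mL final for 4 h, then DMF/SDS solubilization overnight, absorbance at 570 nm with 630 nm reference. OD converted to cell number via a growth curve. IC50 is the concentration giving 50% of DMSO-control cell number. At least three independent experiments.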

[5] = Tmax in CD1 mouse at 2.5 to 15 mg/kg, po; format: ADME, organism-based; set-up: dose 2.5-15 mg/kg, route oral; details: in vivo
How it was run: (§3)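 Female CD-1 mice, female Sprague-Dawley rats and male beagle dogs were dosed iv or orally. Vehicles: mice, 0.05-0.1 N HCl in saline for both routes. Rats, 0.02-0.1 N HCl in saline iv; for po, HCl/saline with 0.5% HPMC and 0.01% Tween-80, or 0.5% CMC in 50 mM acetate pH 4.0. Dogs, HCl/saline with 40% PEG400 iv; for po, HCl/saline ±PEG400 or 0.5% hydroxyethylcellulose in pH 4.0 acetate. Plasma was collected over time and analyzed by LC-MS/MS.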

[6] = Volume of distribution at steady state in Sprague-Dawley rat at 2.5 to 5 mg/kg, iv and 2.5 to 50 mg/kg, po; format: ADME, organism-based; details: in vivo, read-out: Vdss; how it was run: as §3
DU-145 [7] = test: Antitumor activity against human DU145 cells xenografted in CD1 nude mouse at 80 mg/kg; format: functional; details: read-out: TGI; how it was run: as §1
DU-145 [8] = test: Antitumor activity against human DU145 cells xenografted in CD1 nude mouse at 40 mg/kg/day, po; format: functional; details: read-out: TGI; how it was run: as §1
[9] = Half life in CD1 mouse at 2.5 to 15 mg/kg, iv; format: ADME, organism-based; set-up: dose 2.5-15 mg/kg, route intravenous; details: in vivo; how it was run: as §3
A-431 [10] = test: Antitumor activity against human A431 cells xenografted in CD1 nude mouse at 60 mg/kg/day, po; format: functional; details: read-out: TGI; how it was run: as §1
[11] = Oral bioavailability in Beagle dog at 7 to 30 mg/kg; format: ADME, organism-based, Canis lupus familiaris; details: in vivo; how it was run: as §3
[12] = Clearance in Beagle dog at 10 mg/kg, iv and 7 to 30 mg/kg, po; format: ADME, organism-based, Canis lupus familiaris; details: in vivo; how it was run: as §3
[13] = Half life in Beagle dog at 10 mg/kg, iv; format: ADME, organism-based, Canis lupus familiaris; set-up: dose 10 mg/kg, route intravenous; details: in vivo; how it was run: as §3
Mus musculus [14] = test: Volume of distribution in CD1 mouse at 2.5 to 15 mg/kg, iv and po; format: ADME, organism-based; set-up: dose 2.5-15 mg/kg, route oral; details: in vivo; how it was run: as §3
Histone deacetylase 11 = molecular target: T1, Histone deacetylase 11 (Homo sapiens, UniProt Q96DB2); test: Inhibition of human recombinant HDAC11 homogeneous fluorescence release assay
T1 sequence (Q96DB2 whole entry): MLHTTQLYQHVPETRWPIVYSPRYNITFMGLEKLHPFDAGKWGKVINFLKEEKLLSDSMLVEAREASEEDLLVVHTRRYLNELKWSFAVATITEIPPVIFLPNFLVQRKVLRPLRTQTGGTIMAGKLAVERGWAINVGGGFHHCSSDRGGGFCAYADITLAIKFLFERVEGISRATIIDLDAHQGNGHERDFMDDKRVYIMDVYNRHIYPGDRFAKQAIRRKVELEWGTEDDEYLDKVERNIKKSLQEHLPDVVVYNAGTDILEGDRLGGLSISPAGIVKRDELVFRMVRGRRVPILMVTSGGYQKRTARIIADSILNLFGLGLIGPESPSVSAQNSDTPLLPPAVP
How it was run: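 Boc-Lys(ε-Ac)-AMC substrate then added at 37 °C, with isotype-specific substrate level and time. Trypsin 20 min at RT releases fluorophore, read ex 360/em 470 nm. IC50 from dose-response curves, 6-21 independent experiments.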

Canis familiaris = test: Cmax in Beagle dog at 7 to 30 mg/kg, po; format: ADME, organism-based, Canis lupus familiaris; set-up: dose 7-30 mg/kg, route oral; details: in vivo; how it was run: as §3
T-24 = test: Induction of H3 histone acetylation in human T24 cells relative to MS275; format: functional, cell-based
How it was run: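 Histones were acid-extracted (H2SO4, then acetone precipitation) from treated cells. In the ELISA, 2 µg of histones went onto anti-histone-coated plates and were probed with anti-acetyl-H3 (1:1000). Signal was normalized to total H3 measured on 0.5 µg with anti-H3.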

[15] = Oral bioavailability in CD1 mouse at 2.5 to 15 mg/kg; format: ADME, organism-based; details: in vivo
How it was run: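 Female CD-1 mice dosed iv 2.5-15 mg/kg and orally 2.5-15 mg/kg. Both routes used 0.05-0.1 N HCl in saline. Plasma collected at various time points and analysed by HPLC-MS/MS. Bioavailability taken from oral versus iv exposure.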

[16] = Clearance in Sprague-Dawley rat at 2.5 to 5 mg/kg, iv and 2.5 to 50 mg/kg, po; format: ADME, organism-based; details: in vivo; how it was run: as §3
DU-145 [17] = test: Antitumor activity against human DU145 cells xenografted in CD1 nude mouse at 70 mg/kg/day, po; format: functional; details: read-out: TGI; how it was run: as §1
Rattus norvegicus = test: Cmax in Sprague-Dawley rat at 2.5 to 50 mg/kg, po; format: ADME, organism-based; set-up: dose 2.5-50 mg/kg, route oral; details: in vivo; how it was run: as §3
[18] = Tmax in Sprague-Dawley rat at 2.5 to 50 mg/kg, po; format: ADME, organism-based; set-up: dose 2.5-50 mg/kg, route oral; details: in vivo; how it was run: as §3
HCT-116 [19] = test: Induction of p21cip/waf1 protein expression in human HCT116 cells relative to MS275; format: functional, cell-based
[20] = Volume of distribution at steady state in Beagle dog at 10 mg/kg, iv and 7 to 30 mg/kg, po; format: ADME, organism-based, Canis lupus familiaris; details: in vivo, read-out: Vdss; how it was run: as §3
A549 [21] = test: Antitumor activity against human A549 cells xenografted in CD1 nude mouse at 60 mg/kg/day, po; format: functional; details: read-out: TGI; how it was run: as §1
A-431 [22] = test: Antitumor activity against human A431 cells xenografted in CD1 nude mouse at 90 mg/kg/day, po; format: functional; details: read-out: TGI; how it was run: as §1
Mus musculus [23] = test: Cmax in CD1 mouse at 2.5 to 15 mg/kg, po; format: ADME, organism-based; set-up: dose 2.5-15 mg/kg, route oral; details: in vivo; how it was run: as §3
A549 [24] = test: Antitumor activity against human A549 cells xenografted in CD1 nude mouse at 40 mg/kg/day, po; format: functional; details: read-out: TGI; how it was run: as §1
A549 [25] = test: Antiproliferative activity against human A549 cells after 72 hrs by MTT assay; details: A549, 72 h
HCT-116 [26] = test: Antiproliferative activity against human HCT116 cells after 72 hrs by MTT assay; details: HCT-116, 72 h
[27] = Tmax in Beagle dog at 7 to 30 mg/kg, po; format: ADME, organism-based, Canis lupus familiaris; set-up: dose 7-30 mg/kg, route oral; details: in vivo; how it was run: as §3
[28] = Half life in Sprague-Dawley rat at 2.5 to 5 mg/kg, iv; format: ADME, organism-based; set-up: dose 2.5-5 mg/kg, route intravenous; details: in vivo; how it was run: as §3
[29] = Oral bioavailability in Sprague-Dawley rat at 2.5 to 50 mg/kg; format: ADME, organism-based; details: in vivo
How it was run: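 Female Sprague-Dawley rats dosed iv 2.5-5 mg/kg in 0.02-0.1 N HCl/saline. Oral doses of 2.5-50 mg/kg were given either in 0.02-0.1 N HCl/saline with 0.5% HPMC and 0.01% Tween-80, or in 0.5% CMC in 50 mM acetate pH 4.0. Plasma sampled at various time points and analysed by HPLC-MS/MS.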

DU-145 [30] = test: Antiproliferative activity against human Du145 cells after 72 hrs by MTT assay; format: functional, cell-based; details: DU-145, 72 h; how it was run: as §2
HCT-116 [31] = test: Cell cycle arrest in human HCT116 cells assessed as accumulation at G2/M phase; format: functional, cell-based
How it was run: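 Cells treated for 16 h, fixed in 70% ethanol at -20 °C, RNase-treated and stained with propidium iodide (50 µg/mL). DNA content measured by flow cytometry to score G2/M accumulation. EC50 derived.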

Compound: Nc1ccccc1NC(=O)c1ccc(CNc2nccc(-c3cccnc3)n2)cc1
Activity (HCT-116 [1]): Active

Compound: Nc1ccccc1NC(=O)c1ccc(CNc2nccc(-c3cccnc3)n2)cc1 [MOCETINOSTAT DIHYDROBROMIDE]
inhibition in vivo at 90 mg/kg/day (SW48 [2]): 70%
inhibition in vivo at 60 mg/kg/day (SW48 [3]): 64%
inhibition in vivo at 120 mg/kg/day (SW48 [4]): 93%

Tmax [5]: 15 min
Vd [6]: 0.91 L/kg
half-life [9]: 36 min
bioavailability [11]: 1%
clearance [12]: 33.3 mL/min/kg
half-life [13]: 78 min
Vdss (Mus musculus [14]): 0.35 L/kg
IC50 (Histone deacetylase 11): 590 nM
Cmax normalised (Canis familiaris): 0.0029 µM/mg/kg
EC50 (T-24): 1380 nM
bioavailability [15]: 12%
clearance [16]: 28.3 mL/min/kg
Cmax normalised (Rattus norvegicus): 0.3 µM/mg/kg
Tmax [18]: 35.4 min
EC50 (HCT-116 [19]): 450 nM
Vd [20]: 0.8 L/kg
Cmax normalised (Mus musculus [23]): 0.086 µM/mg/kg
IC50 (A549 [25]): 900 nM
IC50 (HCT-116 [26]): 290 nM
Tmax [27]: 17.4 min
half-life [28]: 42 min
bioavailability [29]: 47%
IC50 (DU-145 [30]): 670 nM
EC50 (HCT-116 [31]): < 1000 nM
Compound: Nc1ccccc1NC(=O)c1ccc(CNc2nccc(-c3cccnc3)n2)cc1 [MOCETINOSTAT]
IC50 (HMEC): 20 µM
inhibition in vivo at 80 mg/kg (DU-145 [7]): 82%
inhibition in vivo at 40 mg/kg/day (DU-145 [8]): 4%
inhibition in vivo at 60 mg/kg/day (A-431 [10]): 30%
inhibition in vivo at 70 mg/kg/day (DU-145 [17]): 47%
inhibition in vivo at 60 mg/kg/day (A549 [21]): 73%
inhibition in vivo at 90 mg/kg/day (A-431 [22]): 64%
inhibition in vivo at 40 mg/kg/day (A549 [24]): 56%
